Key:
Type in all cases: functional
CAKI-1 = assay: Growth inhibition of human CAKI-1 cells after 48 hrs by SRB assay; settings: CAKI-1, 48 h
MDA-MB-468 = assay: Growth inhibition of human MDA-MB-468 cells after 48 hrs by SRB assay; settings: MDA-MB-468, 48 h
[1] = Growth inhibition of human HOP92 cells after 48 hrs by SRB assay; settings: HOP-92, 48 h
Paracentrotus lividus = assay: Antimitotic activity against sea urchin embryo model assessed as cleavage arrest of fertilized egg compound treated at 8 to 20 mins post-fertilization and 45 to 55 mins prior to first mitotic cycle completion measured 2.5 to 5.5 hrs post-fertilization
Summary of the method: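 Fertilized eggs are exposed 8–20 min after fertilization to 2-fold decreasing concentrations. Stocks are 10 mM in DMSO, then diluted 10-fold in 95% EtOH; final DMSO is at most 0.05% and EtOH at most 1%. Embryos are kept as a monolayer, up to 2000 embryos/mL, in filtered seawater at room temperature. The value is the threshold concentration giving cleavage alteration, embryo death before hatching or full mitotic arrest. Duplicates were run.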

SK-MEL-5 = assay: Growth inhibition of human SK-MEL-5 cells after 48 hrs by SRB assay; settings: SK-MEL-5, 48 h
UACC-62 = assay: Growth inhibition of human UACC62 cells after 48 hrs by SRB assay; settings: UACC-62, 48 h
SNB-19 = assay: Growth inhibition of human SNB19 cells after 48 hrs by SRB assay; settings: SNB-19, 48 h
COLO 205 = assay: Growth inhibition of human COLO205 cells after 48 hrs by SRB assay; settings: COLO 205, 48 h
SF-295 = assay: Growth inhibition of human SF295 cells after 48 hrs by SRB assay; settings: SF-295, 48 h
[2] = Growth inhibition of human RXF393 cells after 48 hrs by SRB assay; settings: RXF 393, 48 h
A498 = assay: Growth inhibition of human A498 cells after 48 hrs by SRB assay; settings: A498, 48 h
BT-549 = assay: Growth inhibition of human BT549 cells after 48 hrs by SRB assay; settings: BT-549, 48 h
SW-620 = assay: Growth inhibition of human SW620 cells after 48 hrs by SRB assay; settings: SW-620, 48 h
SK-MEL-28 = assay: Growth inhibition of human SK-MEL-28 cells after 48 hrs by SRB assay; settings: SK-MEL-28, 48 h
Malme-3M = assay: Growth inhibition of human MALME-3M cells after 48 hrs by SRB assay

SMILES | GI50 (CAKI-1) [nM] | GI50 (MDA-MB-468) [nM] | GI50 [1] [nM] | EC (Paracentrotus lividus) [µM] | GI50 (SK-MEL-5) [nM] | GI50 (UACC-62) [nM] | GI50 (SNB-19) [nM] | GI50 (COLO 205) [nM] | GI50 (SF-295) [nM] | GI50 [2] [nM] | GI50 (A498) [nM] | GI50 (BT-549) [nM] | GI50 (SW-620) [nM] | GI50 (SK-MEL-28) [nM] | GI50 (Malme-3M) [nM]
COc1ccc(-c2nn[nH]c2-c2cc(OC)c(OC)c(OC)c2)cc1 | < 10 | < 10 | < 10 | 0.02 | < 10 | < 10 | < 10 | 33 | < 10 | < 10 | < 10 | < 10 | < 10 | – | –
COc1ccc(-c2nn[nH]c2-c2cc(OC)c3c(c2OC)OCO3)cc1 | 762 | 218 | 500 | >4 | 343 | 420 | 1800 | 884 | 356 | 657 | 353 | 345 | 385 | 1780 | 766
